Test results taken from ChEMBL document CHEMBL3271969, “2-pyridylimidazoles as inhibitors of xanthine oxidase” (J Med Chem, 1977).

Columns and labels:
[1] = Association constant, apparent pKa of the compound; type: physicochemical
[2] = Dissociation constant, apparent pKa of the compound; type: physicochemical
[3] = target: T1, Xanthine dehydrogenase/oxidase (Bos taurus, UniProt P80457); experiment: Inhibition of bovine xanthine oxidase; details: read-out: I50
[4] = target: T1, Xanthine dehydrogenase/oxidase; experiment: Inhibition of bovine xanthine oxidase at 2 X 10^-5 M; details: cattle; for inhibition (INH): 20 µM
In short: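 Bovine xanthine oxidase, diluted 1:300 to give ΔOD292 of 0.09–0.12 per min, starts the reaction in 0.05 M phosphate buffer pH 7.5 with hypoxanthine at 3×10^-5 M plus inhibitor.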

T1 sequence (P80457 whole entry): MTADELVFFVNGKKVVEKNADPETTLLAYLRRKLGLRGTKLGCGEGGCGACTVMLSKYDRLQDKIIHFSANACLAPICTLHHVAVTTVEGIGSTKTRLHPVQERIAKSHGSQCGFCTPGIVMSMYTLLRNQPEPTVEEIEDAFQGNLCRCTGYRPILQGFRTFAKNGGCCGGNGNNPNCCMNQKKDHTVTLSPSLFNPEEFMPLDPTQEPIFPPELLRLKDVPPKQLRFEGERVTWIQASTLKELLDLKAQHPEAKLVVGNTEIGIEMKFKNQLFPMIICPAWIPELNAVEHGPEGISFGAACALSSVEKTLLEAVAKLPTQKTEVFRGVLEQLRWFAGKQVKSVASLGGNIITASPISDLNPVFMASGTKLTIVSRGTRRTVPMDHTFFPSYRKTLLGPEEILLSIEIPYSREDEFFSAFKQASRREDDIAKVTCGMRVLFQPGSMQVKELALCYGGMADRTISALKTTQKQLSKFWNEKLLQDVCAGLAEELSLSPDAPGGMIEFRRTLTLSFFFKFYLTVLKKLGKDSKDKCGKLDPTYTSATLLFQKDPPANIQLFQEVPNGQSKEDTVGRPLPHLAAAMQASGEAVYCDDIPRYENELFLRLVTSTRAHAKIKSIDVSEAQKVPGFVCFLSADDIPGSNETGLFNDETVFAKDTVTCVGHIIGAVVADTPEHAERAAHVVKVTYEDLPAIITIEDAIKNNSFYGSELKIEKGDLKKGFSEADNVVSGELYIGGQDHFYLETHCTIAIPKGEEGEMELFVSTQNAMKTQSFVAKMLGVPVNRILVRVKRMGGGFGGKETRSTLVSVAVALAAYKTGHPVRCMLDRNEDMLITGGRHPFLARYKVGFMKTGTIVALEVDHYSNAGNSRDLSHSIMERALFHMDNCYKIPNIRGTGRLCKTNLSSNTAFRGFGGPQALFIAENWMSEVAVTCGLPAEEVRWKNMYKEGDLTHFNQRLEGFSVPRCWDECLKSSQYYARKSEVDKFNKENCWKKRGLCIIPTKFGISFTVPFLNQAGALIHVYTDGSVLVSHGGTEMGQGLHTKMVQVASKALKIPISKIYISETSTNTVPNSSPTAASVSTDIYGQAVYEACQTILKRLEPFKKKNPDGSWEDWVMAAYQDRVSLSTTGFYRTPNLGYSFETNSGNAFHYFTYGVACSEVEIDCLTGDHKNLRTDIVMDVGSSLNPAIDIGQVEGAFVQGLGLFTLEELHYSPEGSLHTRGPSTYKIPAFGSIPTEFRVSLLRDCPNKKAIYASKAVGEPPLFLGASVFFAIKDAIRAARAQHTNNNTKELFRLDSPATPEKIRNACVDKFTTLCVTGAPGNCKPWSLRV

| Compound | IC50 [3] | inhibition (INH) [4] | further results |
| --- | --- | --- | --- |
| FC(F)(F)c1cnc(-c2cccnc2)[nH]1 | 40 µM | – | pKa [1]: 3.5; pKa [2]: 10.2 |
| c1cncc(-c2nc3cccnc3[nH]2)c1 | – | Not Active | – |
| NC(=O)c1nc(-c2ccncc2)[nH]c1C(N)=O | – | – | inhibition at 20 µM [4]: 14% |
| Cc1cnc(-c2ccncc2)[nH]1 | – | Not Active | – |
| Cc1cnc(-c2cccnc2)[nH]1 | – | Not Active | – |
| c1cc(-c2ncc[nH]2)ccn1 | – | Not Active | – |
| N#Cc1nc(-c2ccncc2)[nH]c1C#N | 0.02 µM | – | – |
| FC(F)(F)c1cnc(-c2ccncc2)[nH]1 | 2 µM | – | pKa [1]: 3.76; pKa [2]: 9.73 |
| O=C(O)c1nc(-c2cccnc2)[nH]c1C(=O)O | 1 µM | – | – |
| O=C(O)c1cnc(-c2ccncc2)[nH]1 | – | – | inhibition at 20 µM [4]: 34% |
| COC(=O)c1nc(-c2cccnc2)[nH]c1C(=O)OC | – | Not Active | – |
| Clc1cc2nc(-c3ccncc3)[nH]c2cc1Cl | 15 µM | – | pKa [1]: 3; pKa [2]: 9.33 |
| COC(=O)c1nc(-c2ccncc2)[nH]c1C(=O)OC | – | Not Active | pKa [1]: 3.98; pKa [2]: 7.15 |
| O=[N+]([O-])c1c[nH]cn1 | – | Not Active | pKa [2]: 9 |
| c1cnc2[nH]c(-c3ccncc3)nc2c1 | – | Not Active | – |
| Clc1ccc2nc(-c3cccnc3)[nH]c2c1 | – | Not Active | – |

| Compound | IC50 [3] | inhibition (INH) [4] | further results |
| --- | --- | --- | --- |
| N#Cc1nc(-c2ccncc2)[nH]c1C(N)=O | 0.5 µM | – | – |
| N#Cc1nc(-c2cccnc2)[nH]c1C#N | 35 µM | – | – |
| O=[N+]([O-])c1cnc(-c2cccnc2)[nH]1 | 1.3 µM | – | – |
| Brc1nc(-c2cccnc2)[nH]c1Br | 20 µM | – | – |
| Clc1ccc2[nH]c(-c3ccncc3)nc2c1 | – | – | pKa [1]: 3.5; pKa [2]: 10 |
| O=C(O)c1nc(-c2ccncc2)[nH]c1C(=O)O | 5.8 µM | – | – |
| c1cncc(-c2ncc[nH]2)c1 | – | Not Active | – |
| COC(=O)c1cnc(-c2ccncc2)[nH]1 | – | – | inhibition at 20 µM [4]: 10% |
| c1ccc2[nH]c(-c3ccncc3)nc2c1 | – | Not Active | pKa [1]: 3.85; pKa [2]: 10.9 |
| NC(=O)c1nc(-c2cccnc2)[nH]c1C(N)=O | – | Not Active | – |
| c1cc(-c2nc3cnccc3[nH]2)ccn1 | 13 µM | – | – |
| c1cncc(-c2nc3cnccc3[nH]2)c1 | – | – | inhibition at 20 µM [4]: 23% |
| O=[N+]([O-])c1cnc(-c2ccncc2)[nH]1 | 0.35 µM | – | – |
| Clc1nc(-c2cccnc2)[nH]c1Cl | – | – | inhibition at 20 µM [4]: 29% |
| N#Cc1cnc(-c2ccncc2)[nH]1 | 5.6 µM | – | – |
